The values below come from ChEMBL document CHEMBL1944523, “Benzimidazolones: a new class of selective peroxisome proliferator-activated receptor γ (PPARγ) modulators” (J Med Chem, 2011).

Assay [1] has as its target T1, Peroxisome proliferator-activated receptor alpha (Homo sapiens, UniProt Q07869).
T1 sequence (Q07869 whole entry): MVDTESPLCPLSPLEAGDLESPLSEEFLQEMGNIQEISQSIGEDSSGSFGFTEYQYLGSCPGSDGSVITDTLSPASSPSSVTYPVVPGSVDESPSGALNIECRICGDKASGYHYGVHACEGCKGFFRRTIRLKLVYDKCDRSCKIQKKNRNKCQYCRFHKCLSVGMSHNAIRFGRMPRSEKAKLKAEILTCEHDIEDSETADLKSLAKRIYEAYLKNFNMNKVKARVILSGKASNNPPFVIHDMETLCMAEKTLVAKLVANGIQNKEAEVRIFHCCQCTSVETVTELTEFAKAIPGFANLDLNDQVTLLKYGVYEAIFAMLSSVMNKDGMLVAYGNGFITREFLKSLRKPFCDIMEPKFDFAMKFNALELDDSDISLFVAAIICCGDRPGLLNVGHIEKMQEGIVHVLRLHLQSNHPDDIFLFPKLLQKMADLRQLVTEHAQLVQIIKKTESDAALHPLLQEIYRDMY
Briefly: Binding affinity to human PPARalpha expressed in COS-1 by scintillation proximity assay. Put shortly: (§1)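 Scintillation proximity binding assay on PPAR receptors giving IC50; mean of three determinations.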

The target of assay [2] is T2, Peroxisome proliferator-activated receptor delta (Homo sapiens, UniProt Q03181).
T2 sequence (Q03181 whole entry): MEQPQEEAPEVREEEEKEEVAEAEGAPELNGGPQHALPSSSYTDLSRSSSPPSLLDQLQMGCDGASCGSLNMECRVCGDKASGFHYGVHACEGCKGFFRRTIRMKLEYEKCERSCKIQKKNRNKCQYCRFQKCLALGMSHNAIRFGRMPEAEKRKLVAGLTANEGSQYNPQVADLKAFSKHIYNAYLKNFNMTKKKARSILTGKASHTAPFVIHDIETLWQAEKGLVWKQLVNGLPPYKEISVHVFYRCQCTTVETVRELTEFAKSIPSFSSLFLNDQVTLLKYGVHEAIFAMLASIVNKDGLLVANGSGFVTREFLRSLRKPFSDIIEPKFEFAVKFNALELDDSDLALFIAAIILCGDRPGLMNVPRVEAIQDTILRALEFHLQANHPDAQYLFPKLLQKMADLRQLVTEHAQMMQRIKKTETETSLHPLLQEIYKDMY
Briefly: Binding affinity to PPARdelta by scintillation proximity assay. In short, it runs like this:
as §1

For assay [3], the target named is T3, Peroxisome proliferator-activated receptor gamma (Homo sapiens) (UniProt P37231).
T3 sequence (whole entry): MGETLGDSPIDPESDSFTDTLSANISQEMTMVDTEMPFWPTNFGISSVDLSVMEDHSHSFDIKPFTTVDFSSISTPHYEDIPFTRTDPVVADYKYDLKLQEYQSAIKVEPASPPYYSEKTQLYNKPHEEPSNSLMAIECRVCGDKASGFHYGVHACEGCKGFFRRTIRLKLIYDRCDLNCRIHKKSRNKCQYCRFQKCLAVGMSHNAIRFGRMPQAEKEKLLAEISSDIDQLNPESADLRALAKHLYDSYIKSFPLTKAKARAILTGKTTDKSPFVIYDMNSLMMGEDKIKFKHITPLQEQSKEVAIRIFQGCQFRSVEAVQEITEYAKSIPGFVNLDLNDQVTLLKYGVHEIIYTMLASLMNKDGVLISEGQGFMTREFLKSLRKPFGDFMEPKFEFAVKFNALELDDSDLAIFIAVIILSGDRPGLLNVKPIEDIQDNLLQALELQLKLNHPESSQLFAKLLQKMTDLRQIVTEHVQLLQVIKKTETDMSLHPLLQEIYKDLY
As to the kind of experiment: Agonist activity at human PPARgamma expressed in COS-1 cells co-expressing with Gal4 by transactivation assay relative to rosiglitazone. It counts as functional, cell-based. In short, it runs like this: (§2)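 GAL4-PPAR chimeric receptor transactivation in transiently co-transfected COS-1 cells with a GAL4-responsive reporter; potency as EC50 and maximum activation expressed relative to rosiglitazone; triplicate, mean reported.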

Assay [4] concerns the target T4, Peroxisome proliferator-activated receptor gamma (Homo sapiens, UniProt P37231).
T4 sequence (P37231 whole entry): T3 sequence (whole entry)
Briefly: Binding affinity to human PPARgamma by scintillation proximity assay. Put shortly: as §1

In assay [5] the target is T4, Peroxisome proliferator-activated receptor gamma. As to the kind of experiment: Agonist activity at human PPARgamma expressed in COS-1 cells co-expressing with Gal4 by transactivation assay. It counts as functional, cell-based. Put shortly:
as §2

`COc1ccc2c(-n3c(=O)n(Cc4ccc(Cl)c(O[C@H](C)C(=O)O)c4)c4ccc(C(F)(F)F)cc43)noc2c1`: the IC50 was above 50 µM in assay [1], above 50 µM in assay [2] and 2.3 nM in assay [4]. The compound further had an Emax in assay [3] of 43%. The same compound yielded an EC50 in assay [5] of 83 nM.
`COc1ccc2c(-n3c(=O)n(-c4cccc([C@@]5(C)OC(=O)NC5=O)c4)c4cc(C(F)(F)F)ccc43)noc2c1`: the IC50 in assay [1] is above 50 µM; in assay [2], above 50 µM; in assay [4], 6930 nM.
For `Cc1ccc2onc(-n3c(=O)n(Cc4ccc(Cl)c(O[C@H](C)C(=O)O)c4)c4cc(C(F)(F)F)ccc43)c2c1`, the values for the IC50 in assay [1], in assay [2] and in assay [4] were above 50 µM, above 50 µM and 11.2 nM, respectively. In assay [3], this compound returned an Emax of 53%. The compound also came in with an EC50 in assay [5] of 3000 nM.
As to `Cc1ccc2c(-n3c(=O)n(Cc4ccc(Cl)c(O[C@H](C)C(=O)O)c4)c4cc(C(F)(F)F)ccc43)noc2c1`, the IC50 in assay [1] is above 50 µM; in assay [2], above 50 µM; in assay [4] it was 14.2 nM. In assay [3], this compound registered an Emax of 37%. The EC50 in assay [5] came out at 77.5 nM.
In the case of `COc1ccc2c(-n3c(=O)n(Cc4cccc([C@@]5(C)OC(O)=NC5=O)c4)c4cc(C(F)(F)F)ccc43)noc2c1`, the figures for the IC50 in assay [1], in assay [2] and in assay [4] were above 50 µM, above 50 µM and 93 nM, respectively. The EC50 in assay [5] is 237 nM.
Regarding `COc1ccc2c(-n3c(=O)n(Cc4ccc(Cl)c(O[C@H](C)C(=O)O)c4)c4cc(C(F)(F)F)ccc43)noc2c1`, the IC50 in assay [1] is above 50 µM; in assay [2], above 50 µM; in assay [4], 4.1 nM. This compound also yielded an Emax in assay [3] of 28%. Further, the EC50 in assay [5] was determined as 103 nM.
In the case of `C[C@@H](Oc1cc(Cn2c(=O)n(-c3noc4ccc(Cl)cc34)c3ccc(C(F)(F)F)cc32)ccc1Cl)C(=O)O`, the IC50 in assay [1] is above 50 µM; in assay [2], above 50 µM; in assay [4] it was 35.4 nM. Besides, the Emax in assay [3] was 36%. The half-maximal effective concentration (EC50) in assay [5] turned out to be 120 nM.
With `COc1ccc2c(-n3c(=O)n(Cc4ccc(Cl)c(O[C@@H](C)C(=O)O)c4)c4cc(C(F)(F)F)ccc43)noc2c1`, the IC50 in assay [1] was above 50 µM; in assay [2], above 50 µM; in assay [4] it was 66 nM. The Emax in assay [3] amounted to 4%. In assay [5], the EC50 is 3000 nM.
As for `COc1ccc2c(-n3c(=O)n(Cc4ccc(Cl)c(O[C@H](C)C(=O)O)c4)c4cc(OC(F)(F)F)ccc43)noc2c1`, the IC50 in assay [1] was above 50 µM; in assay [2] it was above 50 µM; in assay [4] it was 3.2 nM. The same compound returned an Emax in assay [3] of 39%. The same compound gave an EC50 in assay [5] of 11.4 nM.
Consider `COc1ccc2c(-n3c(=O)n(Cc4ccc([C@@]5(C)OC(=O)NC5=O)cc4)c4cc(C(F)(F)F)ccc43)noc2c1`, for which the IC50 in assay [1] is above 50 µM; in assay [2], above 50 µM; in assay [4], 2180 nM.
With `CC[C@@H](Oc1cccc(Cn2c(=O)n(-c3noc4cc(OC)ccc34)c3ccc(C(F)(F)F)cc32)c1)C(=O)O`, the IC50 was above 50 µM in assay [1], above 50 µM in assay [2] and 3660 nM in assay [4].
For `C[C@@H](Oc1cc(Cn2c(=O)n(-c3nc4ccc(Cl)cc4s3)c3ccc(C(F)(F)F)cc32)ccc1Cl)C(=O)O`, the results for the IC50 in assay [1], in assay [2] and in assay [4] were above 50 µM, above 50 µM and 1370 nM, respectively.
With `COc1ccc2c(-n3c(=O)n(Cc4ccccc4[C@@]4(C)OC(=O)NC4=O)c4cc(C(F)(F)F)ccc43)noc2c1`, the IC50 was above 50 µM in assay [1], above 50 µM in assay [2] and 6630 nM in assay [4].
`COc1ccc2c(-n3c(=O)n(Cc4cccc(O[C@H](C)C(=O)O)c4)c4cc(C(F)(F)F)ccc43)noc2c1`: the IC50 was above 50 µM in assay [1], above 50 µM in assay [2] and 924 nM in assay [4].
In the case of `COc1ccc2c(-n3c(=O)n(Cc4cccc([C@@]5(C)OC(=O)NC5=O)c4)c4cc(C(F)(F)F)ccc43)noc2c1`, the Emax in assay [3] stood at 45%.
